Assays:
[1] = Induction of Coenzyme A regeneration in human IMR-32 PANK2 knockdown cells at 50 uM for 24 hrs by HPLC analysis relative to control; format: functional
Summary of the method: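 PANK2-knockout neuroblastoma cells were grown in MEM with 10% FBS and 1 µg/mL puromycin and seeded at 0.2×10⁶ cells/well. After 72 h, they were dosed at 50 µM in DMSO (final 0.1%) at 37 °C. Washed, frozen pellets were reconstituted in ammonium acetate (pH 5.1) with internal standard, and free CoA was measured by LC-MS/MS. Intracellular volume was taken as 2 µL/10⁶ cells; results are fold over vehicle-treated cells.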

[2] = Stability of compound in human whole blood assessed as half life; format: ADME, tissue-based
[3] = Stability of compound in human plasma assessed as half life; format: ADME, cell-free
[4] = Apparent permeability in porcine brain endothelial cells; format: ADME, cell-based, Sus scrofa, Endothelial cell; settings: pig
[5] = Stability of compound in human hepatocytes assessed as half life; format: ADME, cell-based, Hepatocyte
[6] = Increase in free coenzyme A level in C57BL6 mouse brain at 500 mg/kg, po administered as single dose measured after 1 hr UPLC quadrupole-time-of-flight mass spectrometry (Rvb =0%); format: functional
Summary of the method: (§1)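 C57BL6 mice, three per time point, received one oral 500 mg/kg dose of isotopically labeled prodrug, and brains were taken at 0, 1, 6 and 24 h. Brains were homogenized in water (3 mL/g), protein was precipitated with MeOH, and dried supernatant was reconstituted in 10 mM ammonium acetate (pH ~5). Analysis was UPLC-QTOF MS in positive ESI, scoring labeled CoA (+6, +4 amu) as a share of free CoA.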

[7] = Increase in free coenzyme A level in C57BL6 mouse brain at 500 mg/kg, po administered as single dose measured after 6 hrs UPLC quadrupole-time-of-flight mass spectrometry (Rvb =0%); format: functional; summary of the method: as §1
[8] = Increase in free coenzyme A level in C57BL6 mouse brain at 500 mg/kg, po administered as single dose measured after 24 hrs UPLC quadrupole-time-of-flight mass spectrometry (Rvb =0%); format: functional; summary of the method: as §1

| half-life [2] [min] | SMILES | fold change (FC) [1] | further results |
| --- | --- | --- | --- |
| > 60 | CC(C)(C)C(=O)OCO[P@@]1(=O)OCC(C)(C)[C@H](C(=O)NCCC(=O)O)O1 | 4 | – |
| – | CCC(CC)C(=O)OCOP1(=O)OCC(C)(C)[C@H](C(=O)NCCC(=O)OC)O1 (mixture of isomers) | 369 | – |
| – | COC(=O)CCNC(=O)[C@@H]1OP(=O)(OCOC(=O)c2ccncc2)OCC1(C)C (mixture of isomers) | 35 | – |
| – | COC(=O)CCNC(=O)[C@@H]1OP(=O)(OCOC(=O)c2ocnc2C)OCC1(C)C (mixture of isomers) | 39 | – |
| > 60 | COC(=O)CCNC(=O)[C@@H]1O[P@@](=O)(OCOC(=O)c2scnc2C(C)(C)C)OCC1(C)C (relative stereo) | – | – |
| – | COC(=O)CCNC(=O)[C@@H]1O[P@](=O)(OCOC(=O)c2cncs2)OCC1(C)C (relative stereo) | – | half-life [3]: < 9.6 min |
| – | COC(=O)CCNC(=O)[C@@H]1OP(=O)(OCOC(=O)c2scnc2C(C)(C)C)OCC1(C)C (mixture of isomers) | 3 | – |
| – | COC(=O)CCNC(=O)[C@@H]1O[P@@](=O)(OCOC(=O)c2cncs2)OCC1(C)C (relative stereo) | – | half-life [3]: < 9.6 min |
| 11.4 | CC(C)(C)C(=O)OCO[P@@]1(=O)OCC(C)(C)[C@H](C(=O)NCCC(=O)OC2CCN(Cc3ccccc3)C2)O1 (stereo partly specified) | 207 | – |
| > 60 | COC(=O)CCNC(=O)[C@@H]1O[P@@](=O)(OCOC(=O)c2scnc2C)OCC1(C)C | 40 | Papp [4]: 5.1 ×10⁻⁶ cm/s; half-life [5]: 30 min |
| < 9.6 | CC(C)(C)C(=O)OCO[P@@]1(=O)OCC(C)(C)[C@H](C(=O)NCCC(=O)OCc2cncs2)O1 | 133 | – |
| – | COC(=O)CCNC(=O)[C@@H]1O[P@@](=O)(OCOC(=O)C(C)(C)C)OCC1(C)C | 198 | – |
| < 9.6 | CC(C)(C)C(=O)OCO[P@@]1(=O)OCC(C)(C)[C@H](C(=O)NCCC(=O)OCCS(C)(=O)=O)O1 | 121 | – |
| – | COC(=O)CCNC(=O)[C@@H]1OP(=O)(OCOC(=O)c2cnccn2)OCC1(C)C (mixture of isomers) | 77 | – |
| – | COC(=O)CCNC(=O)[C@@H]1O[P@](=O)(Oc2ccccc2C(=O)OC)OCC1(C)C | 4 | – |
| < 9.6 | CCc1cc(C(=O)OCO[P@]2(=O)OCC(C)(C)[C@H](C(=O)NCCC(=O)OC)O2)n(C)n1 (relative stereo) | – | – |
| – | COC(=O)CCNC(=O)[C@@H]1OP(=O)(OCOC(=O)C(C)C)OCC1(C)C (mixture of isomers) | 92 | – |
| – | COC(=O)CCNC(=O)[C@@H]1O[P@](=O)(Oc2ccc(F)cc2)OCC1(C)C | 87 | Papp [4]: 16 ×10⁻⁶ cm/s |
| – | COC(=O)CCNC(=O)[C@@H]1OP(=O)(OCOC(=O)c2cc(C(C)(C)C)n[nH]2)OCC1(C)C (mixture of isomers) | 85 | – |
| < 9.6 | CC(C)(C)C(=O)OCO[P@@]1(=O)OCC(C)(C)[C@H](C(=O)NCCC(=O)OCCc2ccccn2)O1 | 100 | – |
| 16.2 | COC(=O)CCNC(=O)[C@@H]1O[P@](=O)(OCOC(=O)c2ocnc2C)OCC1(C)C | – | – |
| – | COC(=O)CCNC(=O)[C@@H]1OP(=O)(OCOC(=O)c2cc(C)nn2C)OCC1(C)C (mixture of isomers) | 42 | – |
| – | COC(=O)CCNC(=O)[C@@H]1O[P@@](=O)(Oc2ccc(F)cc2)OCC1(C)C | 2 | – |
| < 9.6 | COC(=O)CCNC(=O)[C@@H]1O[P@](=O)(OCOC(=O)c2scnc2C)OCC1(C)C (relative stereo) | – | – |
| 16.8 | CCOC(=O)CCNC(=O)[C@@H]1O[P@@](=O)(OCOC(=O)C(C)(C)C)OCC1(C)C | 85 | – |

| half-life [2] [min] | SMILES | fold change (FC) [1] | further results |
| --- | --- | --- | --- |
| > 60 | COC(=O)CCNC(=O)[C@@H]1O[P@@](=O)(OCOC(=O)c2cc(C(C)(C)C)n[nH]2)OCC1(C)C | 101 | Papp [4]: 5.3 ×10⁻⁶ cm/s; half-life [5]: 30 min |
| – | COC(=O)CCNC(=O)[C@@H]1OP(=O)(OCOC(=O)c2ccns2)OCC1(C)C (mixture of isomers) | 37 | – |
| – | COC(=O)CCNC(=O)[C@@H]1OP(=O)(OCOC(=O)c2ccnn2C)OCC1(C)C (mixture of isomers) | 58 | – |
| – | CCCC(=O)OCOP1(=O)OCC(C)(C)[C@H](C(=O)NCCC(=O)OC)O1 (mixture of isomers) | 84 | – |
| < 9.6 | COC(=O)CCNC(=O)[C@@H]1O[P@](=O)(OCOC(=O)c2ccnn2C)OCC1(C)C | – | – |
| – | CO[13C](=O)[13CH2][13CH2][15NH]C(=O)[C@@H]1OP(=[18O])(OCOC(=O)C(C)(C)C)OCC1(C)C (stereo partly specified) | – | Activity [6]: 0%; Activity [7]: 5.3%; Activity [8]: 2.1% |
| – | CCc1cc(C(=O)OCOP2(=O)OCC(C)(C)[C@H](C(=O)NCCC(=O)OC)O2)n(C)n1 (mixture of isomers) | 130 | – |
| < 9.6 | COC(=O)CCNC(=O)[C@@H]1O[P@](=O)(OCOC(=O)c2ccns2)OCC1(C)C (relative stereo) | – | – |
| > 60 | CC(C)(C)OC(=O)CCNC(=O)[C@@H]1OP(=O)(OCOC(=O)C(C)(C)C)OCC1(C)C (mixture of isomers) | 2 | – |
| 26.4 | COC(=O)CCNC(=O)[C@@H]1O[P@](=O)(OCOC(=O)c2scnc2C(C)(C)C)OCC1(C)C (relative stereo) | – | – |
| ≥ 58.2 | CCc1cc(C(=O)OCO[P@@]2(=O)OCC(C)(C)[C@H](C(=O)NCCC(=O)OC)O2)n(C)n1 | 14 | Papp [4]: 11.8 ×10⁻⁶ cm/s; half-life [5]: 18 min |
| – | COC(=O)CCNC(=O)[C@@H]1OP(=O)(OCOC(=O)C2(C(N)=O)CC2)OCC1(C)C (mixture of isomers) | 12 | – |
| – | CO[13C](=O)[13CH2][13CH2][15NH]C(=O)[C@@H]1OP(=O)(OCOC(=O)C(C)(C)C)OCC1(C)C (stereo partly specified) | – | Activity [6]: 0%; Activity [7]: 2.7%; Activity [8]: 12.9% |
| < 9.6 | COC(=O)CCNC(=O)[C@@H]1O[P@](=O)(OCOC(=O)c2cc(C(C)(C)C)n[nH]2)OCC1(C)C (relative stereo) | – | – |
| – | COC(=O)CCNC(=O)[C@@H]1OP(=O)(OCOC(=O)c2scnc2C)OCC1(C)C (mixture of isomers) | 44 | – |
| < 9.6 | COC(=O)CCNC(=O)[C@@H]1O[P@@](=O)(OCOC(=O)c2ccns2)OCC1(C)C (relative stereo) | – | – |
| – | COC(=O)CCNC(=O)[C@@H]1OP(=O)(OCOC(=O)OC(C)C)OCC1(C)C (mixture of isomers) | 199 | – |
| – | COC(=O)CCNC(=O)[C@@H]1O[P@](=O)(OCOC(=O)C(C)(C)C)OCC1(C)C | 106 | – |
| > 60 | COC(=O)CCNC(=O)[C@@H]1O[P@@](=O)(OCOC(=O)c2ccnn2C)OCC1(C)C (relative stereo) | – | – |
| – | COC(=O)CCNC(=O)[C@@H]1O[P@@](=O)(OC(C)OC(=O)C(C)(C)C)OCC1(C)C (stereo partly specified) | 3 | – |
| < 9.6 | COC(=O)CCNC(=O)[C@@H]1O[P@](=O)(OCOC(=O)c2cc(C)nn2C)OCC1(C)C (relative stereo) | – | – |
| – | COC(=O)CCNC(=O)[C@@H]1OP(=O)(OCOC(=O)c2cncs2)OCC1(C)C (mixture of isomers) | 88 | – |
| 31.2 | COC(=O)CCNC(=O)[C@@H]1O[P@@](=O)(OCOC(=O)c2ocnc2C)OCC1(C)C (relative stereo) | – | – |
| > 60 | COC(=O)CCNC(=O)[C@@H]1O[P@@](=O)(OCOC(=O)c2cc(C)nn2C)OCC1(C)C (relative stereo) | – | – |
| – | COC(=O)CCNC(=O)[C@@H]1OP(=O)(OCOC(=O)c2ccccc2)OCC1(C)C (mixture of isomers) | 278 | – |

| SMILES | half-life [2] [min] | fold change (FC) [1] | further results |
| --- | --- | --- | --- |
| COC(=O)CCNC(=O)[C@@H]1O[P@](=O)(Oc2ccc(C#N)cc2)OCC1(C)C | 27.6 | 7 | – |
| COC(=O)CCNC(=O)C1OP(=O)(Oc2ccc(F)cc2)OCC1(C)C (mixture of isomers) | > 60 | – | – |
| COC(=O)CCNC(=O)[C@@H]1O[P@](=O)(Oc2ccc(S(F)(F)(F)(F)F)cc2)OCC1(C)C | 30 | 34 | – |
| COC(=O)CCNC(=O)[C@@H]1OP(=O)(Oc2ccc(F)cc2)OCC1(C)C (mixture of isomers) | > 60 | – | – |
| COC(=O)CCNC(=O)[C@@H]1O[P@](=O)(Oc2ccc(C(F)(F)F)cc2)OCC1(C)C | > 60 | 102 | – |
| COC(=O)CCNC(=O)[C@@H]1O[P@](=O)(Oc2ccc(C[C@H](N)C(=O)OC)cc2)OCC1(C)C | 30 | 81 | – |

— ChEMBL document CHEMBL4673366, “Cyclic Phosphopantothenic Acid Prodrugs for Treatment of Pantothenate Kinase-Associated Neurodegeneration” (J Med Chem, 2020)
